# E-sel inducer = E-selectin induction in HUVECs, primary screen, imaging, HUVEC, immunofluorescence imaging, single point; P16581; normalized: neutral wells 0, TNF-alpha wells 100; activation, % at 7.58 µM; 0.37% of 260,000 active;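 active means mean E-selectin-positive cell signal at least 10% of the positive control, reached in at least 60% of replicates, without over 20% cell loss; inconclusive means no rule given, readout overlaps actives, possibly toxicity-flagged; inactive means the rest, including those meeting only one limit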
#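 System: HUVEC / Compound: single concentration / Signal: immunofluorescence imaging / Read-out: percent E-selectin-positive cells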
# SIRT5 block = SIRT5 desuccinylase inhibitors, primary screen, biochemical, fluorescence imaging, single point, set 5. NAD-dependent protein deacylase sirtuin-5, mitochondrial (Homo sapiens), Q9NXA8. Purified SirT5, succinyl-peptide AMC, trypsin-coupled fluorescence. inhibition, % at 15 µM. 1.1% of 330,000 active; in the data active means inhibition above about 15%; inconclusive means no clear call, values can overlap the other calls
# Target sequence (Q9NXA8 whole entry, looked up): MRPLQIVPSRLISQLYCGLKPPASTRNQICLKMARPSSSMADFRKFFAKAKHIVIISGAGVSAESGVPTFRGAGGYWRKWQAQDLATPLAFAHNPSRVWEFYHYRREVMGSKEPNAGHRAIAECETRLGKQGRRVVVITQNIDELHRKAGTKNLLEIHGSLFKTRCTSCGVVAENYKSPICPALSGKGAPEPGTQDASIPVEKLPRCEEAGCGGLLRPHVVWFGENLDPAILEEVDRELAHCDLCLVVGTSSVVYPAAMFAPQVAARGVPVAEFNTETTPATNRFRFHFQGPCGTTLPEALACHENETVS
# DENV2 CPE rescue = inhibitors of DENV2 cytopathic effect, primary screen, cell-based, plate reader, single concentration; DENV2-infected cells, cytopathic effect rescue; CPE inhibition, % at 9.99 µM; 1.7% of 350,000 active; in the data active means CPE inhibition above about 20%, passing the limit was not always enough; inconclusive means no clear call, values can overlap the other calls; tested in BHK-21 cells
# Numbers stand for hits; – = inactive; ? = inconclusive; · = no result given; ! = repeats disagree. Sampled rows, rich in hits. Any-hit rate of the full collection: about 2.8%.
SMILES,E-sel inducer,SIRT5 block,DENV2 CPE rescue
Cc1noc(C)c1NC(=O)N(C)C[C@H]1OCc2cn(nn2)CCCC(=O)N([C@@H](C)CO)C[C@@H]1C,–,16!,–
COc1ccc(S(=O)(=O)Nc2ccc3c(c2)C(=O)N([C@@H](C)CO)C[C@@H](C)[C@H](CN(C)Cc2ccc4c(c2)OCO4)OCCCC[C@@H](C)O3)cc1,–,–,56.2
CN(C)C(=O)c1ccc(-c2ccc3c(c2)[C@@H]2[C@@H](CCN2Cc2cncnc2)[C@@H](CO)N3)cc1,–,·,·
O=C(Nc1ccccc1)Nc1ccc2c(c1)[C@@H]1C[C@@H](CC(=O)N3CCCCC3)O[C@@H](CO)[C@@H]1O2,–,–,–
C[C@H](CO)N1C[C@H](C)[C@H](CN(C)S(=O)(=O)c2ccc(F)cc2)Oc2c(NC(=O)CCCCCC(=O)Nc3ccccc3N)cccc2C1=O,–,·,–
C[C@@H]1CN([C@H](C)CO)C(=O)c2cc(NC(=O)Nc3cccc4ccccc34)ccc2O[C@@H]1CN(C)Cc1ccc2c(c1)OCO2,·,15.1,–
CC(=O)N1CC2(C1)[C@H](c1ccc(-c3ccc(C#N)cc3)cc1)[C@@H](CO)N2C(C)=O,–,–,–
COc1ccccc1-c1ccc2c(c1)O[C@@H](CN(C)S(=O)(=O)c1ccc(C)cc1)[C@H](C)CN([C@@H](C)CO)S2(=O)=O,–,–,–
Cc1ccccc1NC(=O)N1CCC(NC(=O)C2CCCCC2)CC1,–,–,–
COCCNC(=O)C[C@H]1C[C@H]2c3cc(NS(=O)(=O)c4ccc(F)cc4)ccc3O[C@H]2[C@@H](CO)O1,–,·,–
COc1ccc(S(=O)(=O)N(C)C[C@H]2Oc3ccc(NS(=O)(=O)c4ccccc4)cc3CC(=O)N([C@H](C)CO)C[C@@H]2C)cc1,–,16.8,–
O=C(C[C@@H]1CC[C@H]2[C@@H](COC[C@@H](O)CN2C(=O)Nc2ccc(Cl)c(Cl)c2)O1)NCc1ccc(Cl)cc1,–,–,–
COc1ccccc1NC(=O)COC(=O)c1c[nH]c(=O)[nH]c1=O,–,·,–
O=C(O)c1cccc(-c2ccc(/C=N/Nc3nn[nH]n3)o2)c1,·,–,–
C[C@H](CO)N1C[C@H](C)[C@@H](CN(C)C)Oc2ccc(NC(=O)Nc3cccc4ccccc34)cc2CC1=O,–,–,39
C[C@@H]1CN([C@@H](C)CO)C(=O)c2cc(C#CC3CCCCC3)cnc2O[C@H]1CN(C)S(=O)(=O)c1cccc(F)c1,·,22,–
Cc1ccc2[nH]c(-c3cccc(F)c3)cc(=O)c2c1,–,–,·
Cc1cccc(S(=O)(=O)N2CCCCN3[C@H](CO)[C@H](c4ccc(-c5ccccc5)cc4)[C@H]3C2)c1,·,–,–
CCCCn1nnc(NC(=S)NC(=O)c2cccs2)n1,·,21.3,–
Cc1ccc(-c2n[nH]c(=S)n2/N=C/c2cccs2)cc1,–,28.9,–
CO[C@H]1CN(C)C(=O)c2cc(NC(=O)NC(C)C)ccc2OC[C@H](C)N(Cc2ccc(-c3ccccn3)cc2)C[C@H]1C,–,–,–
CN1CCN(C(=O)/C(=C/c2ccc([N+](=O)[O-])cc2)NC(=O)c2ccccc2)CC1,·,–,–
COc1ccccc1CC(=O)NNS(=O)(=O)c1cccc([N+](=O)[O-])c1,–,·,–
C[C@H](CO)N1C[C@H](C)[C@@H](CN(C)CC2CCCCC2)Oc2c(NC(=O)CCCCCC(=O)Nc3ccccc3N)cccc2C1=O,–,19.0,–
C[C@H]1CN([C@@H](C)CO)C(=O)Cc2cc(NC(=O)Nc3cccc4ccccc34)ccc2O[C@H]1CN(C)C,–,–,–
SMILES,E-sel inducer,SIRT5 block,DENV2 CPE rescue
C[C@@H]1CCCCO[C@@H](CN(C)C(=O)Nc2ccc(C(F)(F)F)cc2)[C@H](C)CN([C@@H](C)CO)C(=O)c2cc(NC(=O)Nc3ccc4c(c3)OCO4)ccc2O1,–,15,–
O=C(C[C@H]1CC[C@@H]2[C@H](COC[C@@H](O)CN2CC2CCCC2)O1)NCC1CC1,–,–,?
Cc1ccc(S(=O)(=O)Nc2ccc3c(c2)C(=O)N([C@@H](C)CO)C[C@H](C)[C@@H](CN(C)C(=O)C2CCCCC2)OCCCC[C@@H](C)O3)cc1,–,–,–
CC(C)NC(=O)Nc1ccc2c(c1)CC(=O)N([C@@H](C)CO)C[C@H](C)[C@H](CN(C)S(=O)(=O)c1cn(C)cn1)O2,–,–,–
C[C@@H]1CN([C@H](C)CO)S(=O)(=O)c2ccc(C#CC3CC3)cc2O[C@H]1CN(C)C(=O)C1CCC1,–,–,–
COc1ccc(OC(=O)N(C)C[C@H]2OCc3cn(nn3)CCCC(=O)N([C@H](C)CO)C[C@@H]2C)cc1,–,–,43!
Cc1ccc(OCC(=O)Oc2ccc(C(C)C)cc2)cc1,–,–,–
COc1ccc(NC(=O)N(C)C[C@@H]2Oc3ccc(NS(=O)(=O)c4ccc(C)cc4)cc3CC(=O)N([C@@H](C)CO)C[C@@H]2C)cc1,–,·,·
Cc1noc(C)c1NC(=O)N(C)C[C@H]1Oc2ccc(NC(=O)NC3CCCCC3)cc2CC(=O)N([C@H](C)CO)C[C@H]1C,–,·,21.6
C[C@H]1CN([C@@H](C)CO)C(=O)c2cc(-c3ccccc3F)cnc2O[C@@H]1CN(C)C(=O)C1CC1,–,–,–
CC(C)NC(=O)Nc1ccc2c(c1)C(=O)N([C@@H](C)CO)C[C@@H](C)[C@@H](CN(C)Cc1ccc(C(F)(F)F)cc1)O2,59.3,–,–
COc1cccc(NC(=O)N2C[C@@H](O)COC[C@H]3O[C@H](CC(=O)NCCCN4CCOCC4)CC[C@@H]32)c1,–,·,–
O=C(CN(CC1CCCO1)C(=O)CNS(=O)(=O)c1ccc(F)cc1)NCc1ccc(F)cc1 (centres undefined),·,–,–
CCNC(=O)C[C@@H]1CC[C@@H]2[C@H](COC[C@@H](O)CN2C(=O)Nc2cccc(OC)c2)O1,–,–,–
C[C@H](CO)N1C[C@H](C)[C@H](CN(C)Cc2ccc(C(=O)Nc3ccccc3N)cc2)Oc2ccc(NS(=O)(=O)c3cn(C)cn3)cc2C1=O,·,·,–
Cc1cc(C)c(C(=O)OCC(=O)NC(=O)c2ccccc2)c(C)c1,·,–,?
c1ccc(C2=NOC(c3nnc(-c4ccccc4)o3)C2)cc1 (centres undefined),–,·,–
C[C@@H]1CN([C@@H](C)CO)C(=O)c2cc(/C=C/c3ccccc3)cnc2O[C@H]1CN(C)C(=O)C1CCCCC1,–,–,–
OCC(O)CN1CCN(c2ccccc2)CC1 (centres undefined),–,–,–
Fc1cccc(-c2ccc(C3[C@@H]4CN(Cc5cncnc5)C[C@H]3N4)cc2)c1 (some centres undefined),–,·,28!
C[C@@H]1CN([C@H](C)CO)C(=O)c2cc(C3=CCCCC3)cnc2O[C@@H]1CN(C)C(=O)Cc1cccnc1,–,–,56
C[C@@H]1CCCCO[C@H](CN(C)C(=O)Nc2ccc(F)cc2)[C@@H](C)CN([C@H](C)CO)C(=O)c2cc(NS(=O)(=O)c3cccs3)ccc2O1,–,–,22
COc1cccc(-c2cnc3c(c2)C(=O)N([C@@H](C)CO)C[C@@H](C)[C@@H](CN(C)C(C)=O)O3)c1,–,–,–
COc1ccc(S(=O)(=O)Nc2ccc3c(c2)C(=O)N([C@H](C)CO)C[C@H](C)[C@@H](CN(C)Cc2ccc4c(c2)OCO4)OCCCC[C@@H](C)O3)cc1,–,–,23.0
CC(C)C[C@@H](CN1C(=O)C(=O)NC[C@@H]1CC(C)C)NC(=O)Cc1ccccc1,·,·,43.4

# Source: PubChem
